Data taken from ChEMBL document CHEMBL5724801, “EUbOPEN Chemogenomics Library - Multiplex” (2024).
“And” between values parts separate entries of the source, which are not always exact repeats. Equal values may be shown once.

Tested on: Fibroblast
Test: Multiplex assay against human fibroblast
Assay type: toxicity, cell-based
Method in brief: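 Live cells carried four stains from seeding: Hoechst33342, BioTracker Green Microtubule Cytoskeleton Dye, MitoTracker Red and Annexin V Alexa Fluor 680. They were imaged on a CQ1 microscope at 37°C and 5% CO2 after compound addition. Using CellPathfinder machine-learning gating, cells were split into Hoechst high-intensity objects or normal cells, normal cells into healthy, pyknosed or fragmented nuclei, and pyknosed cells into mitotic or apoptotic; tubulin, mitochondrial-mass and membrane-permeability phenotypes are per cents of healthy-nucleus cells.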

[1] = 12 h, 1 µM, compound concentration 1 uM
[2] = 12 h, 10 µM, compound concentration 10 uM
[3] = 24 h, 1 µM, compound concentration 1 uM
[4] = 24 h, 10 µM, compound concentration 10 uM
[5] = 48 h, 1 µM, compound concentration 1 uM
[6] = 48 h, 10 µM, compound concentration 10 uM

SMILES: O=C1N=C(NCc2cccs2)S/C1=C\c1ccc2ncccc2c1
- Population Apoptotic (%) [1]: 15.79% and 17.07%
- Population Healthy Nuclei (%) [1]: 66.3% and 76.85%
- Population Hoechst High Intensity Objects (%) [1]: 0%
- Population Membrane Permeable-Phenotype (%) [1]: 3.28% and 1.28%
- Population Mitochondria Different-Phenotype (%) [1]: 4.92% and 6.41%
- Population Mitotic Cells (%) [1]: 84.21% and 82.93%
- Population Normal (%) [1]: 100%
- Population Pyknosed Nuclei (%) [1]: 20.65% and 20.2%
- Population Tubulin-Different-Phenotype (%) [1]: 6.56% and 12.82%
- Total Cell Count [1]: 184 and 203
- Population Apoptotic (%) [2]: 20.69% and 27.27%
- Population Healthy Nuclei (%) [2]: 61.15% and 75.14%
- Population Hoechst High Intensity Objects (%) [2]: 0%
- Population Membrane Permeable-Phenotype (%) [2]: 14.58% and 10.29%
- Population Mitochondria Different-Phenotype (%) [2]: 25% and 16.91%
- Population Mitotic Cells (%) [2]: 79.31% and 72.73%
- Population Normal (%) [2]: 100%
- Population Pyknosed Nuclei (%) [2]: 18.47% and 18.23%
- Population Tubulin-Different-Phenotype (%) [2]: 34.38% and 55.15%
- Total Cell Count [2]: 157 and 181
- Population Apoptotic (%) [3]: 14.29% and 17.86%
- Population Fragmented Nuclei (%) [3]: 10.34% and 5.09%
- Population Healthy Nuclei (%) [3]: 72.41% and 81.94%
- Population Hoechst High Intensity Objects (%) [3]: 0%
- Population Membrane Permeable-Phenotype (%) [3]: 4.08% and 3.39%
- Population Mitochondria Different-Phenotype (%) [3]: 5.44% and 3.39%
- Population Mitotic Cells (%) [3]: 85.71% and 82.14%
- Population Normal (%) [3]: 100%
- Population Pyknosed Nuclei (%) [3]: 17.24% and 12.96%
- Population Tubulin-Different-Phenotype (%) [3]: 7.48% and 19.77%
- Total Cell Count [3]: 203 and 216
- Population Apoptotic (%) [4]: 19.05% and 33.33%
- Population Fragmented Nuclei (%) [4]: 12.93% and 9.6%
- Population Healthy Nuclei (%) [4]: 72.79% and 76.84%
- Population Hoechst High Intensity Objects (%) [4]: 0%
- Population Membrane Permeable-Phenotype (%) [4]: 11.21% and 5.88%
- Population Mitochondria Different-Phenotype (%) [4]: 23.36% and 20.59%
- Population Mitotic Cells (%) [4]: 80.95% and 66.67%
- Population Normal (%) [4]: 100%
- Population Pyknosed Nuclei (%) [4]: 14.29% and 13.56%
- Population Tubulin-Different-Phenotype (%) [4]: 49.53% and 66.91%
- Total Cell Count [4]: 147 and 177
- Population Apoptotic (%) [5]: 14.81% and 21.05%
- Population Fragmented Nuclei (%) [5]: 8.85% and 4.11%
- Population Healthy Nuclei (%) [5]: 79.2% and 87.21%
- Population Hoechst High Intensity Objects (%) [5]: 0%
- Population Membrane Permeable-Phenotype (%) [5]: 1.12% and 4.19%
- Population Mitochondria Different-Phenotype (%) [5]: 8.38% and 5.76%
- Population Mitotic Cells (%) [5]: 85.19% and 78.95%
- Population Normal (%) [5]: 100%
- Population Pyknosed Nuclei (%) [5]: 11.95% and 8.68%
- Population Tubulin-Different-Phenotype (%) [5]: 6.7% and 19.37%
- Total Cell Count [5]: 226 and 219
- Population Apoptotic (%) [6]: 44.44% and 38.89%
- Population Fragmented Nuclei (%) [6]: 18.54% and 16.67%
- Population Healthy Nuclei (%) [6]: 75.5% and 74.24%
- Population Hoechst High Intensity Objects (%) [6]: 0%
- Population Membrane Permeable-Phenotype (%) [6]: 2.63% and 12.24%
- Population Mitochondria Different-Phenotype (%) [6]: 33.33% and 14.29%
- Population Mitotic Cells (%) [6]: 55.56% and 61.11%
- Population Normal (%) [6]: 100%
- Population Pyknosed Nuclei (%) [6]: 5.96% and 9.09%
- Population Tubulin-Different-Phenotype (%) [6]: 47.37% and 63.95%
- Total Cell Count [6]: 151 and 198

SMILES: CCN1CCN(Cc2ccc(Nc3ncc(F)c(-c4cc(F)c5nc(C)n(C(C)C)c5c4)n3)nc2)CC1.CS(=O)(=O)O
- Population Apoptotic (%) [1]: 17.78% and 12.5%
- Population Fragmented Nuclei (%) [1]: 19.76% and 8.1%
- Population Healthy Nuclei (%) [1]: 53.29% and 72.47%
- Population Hoechst High Intensity Objects (%) [1]: 0%
- Population Mitochondria Different-Phenotype (%) [1]: 15.73% and 16.2%
- Population Mitotic Cells (%) [1]: 82.22% and 87.5%
- Population Normal (%) [1]: 100%
- Population Pyknosed Nuclei (%) [1]: 26.95% and 19.43%
- Population Tubulin-Different-Phenotype (%) [1]: 38.2% and 41.9%
- Total Cell Count [1]: 167 and 247
- Population Apoptotic (%) [2]: 22.89% and 30%
- Population Fragmented Nuclei (%) [2]: 14.07% and 8.33%
- Population Healthy Nuclei (%) [2]: 54.37% and 75%
- Population Hoechst High Intensity Objects (%) [2]: 0%
- Population Mitochondria Different-Phenotype (%) [2]: 15.38% and 7.78%
- Population Mitotic Cells (%) [2]: 77.11% and 70%
- Population Normal (%) [2]: 100%
- Population Pyknosed Nuclei (%) [2]: 31.56% and 16.67%
- Population Tubulin-Different-Phenotype (%) [2]: 68.53% and 62.59%
- Total Cell Count [2]: 263 and 360
- Population Apoptotic (%) [3]: 25%
- Population Fragmented Nuclei (%) [3]: 16.76% and 6.88%
- Population Healthy Nuclei (%) [3]: 56.76%
- Population Hoechst High Intensity Objects (%) [3]: 0%
- Population Mitotic Cells (%) [3]: 89.8% and 75%
- Population Normal (%) [3]: 100%
- Population Pyknosed Nuclei (%) [3]: 26.49% and 11.59%
- Population Tubulin-Different-Phenotype (%) [3]: 43.81% and 37.78%
- Total Cell Count [3]: 185 and 276
- Population Apoptotic (%) [4]: 27.71% and 21.01%
- Population Fragmented Nuclei (%) [4]: 11.19% and 3.61%
- Population Healthy Nuclei (%) [4]: 58.84% and 63.13%
- Population Hoechst High Intensity Objects (%) [4]: 0%
- Population Mitochondria Different-Phenotype (%) [4]: 23.31% and 9.92%
- Population Mitotic Cells (%) [4]: 72.29% and 78.99%
- Population Normal (%) [4]: 100%
- Population Pyknosed Nuclei (%) [4]: 29.96% and 33.25%
- Population Tubulin-Different-Phenotype (%) [4]: 62.58% and 53.05%
- Total Cell Count [4]: 277 and 415
- Population Apoptotic (%) [5]: 23.08% and 25%
- Population Fragmented Nuclei (%) [5]: 17.96% and 9.26%
- Population Healthy Nuclei (%) [5]: 75.73% and 86.3%
- Population Hoechst High Intensity Objects (%) [5]: 0%
- Population Mitotic Cells (%) [5]: 76.92% and 75%
- Population Normal (%) [5]: 100%
- Population Pyknosed Nuclei (%) [5]: 6.31% and 4.44%
- Population Tubulin-Different-Phenotype (%) [5]: 44.23% and 44.64%
- Total Cell Count [5]: 206 and 270
- Population Apoptotic (%) [6]: 38.62% and 20.77%
- Population Fragmented Nuclei (%) [6]: 5.28% and 6.72%
- Population Healthy Nuclei (%) [6]: 58.29% and 65.97%
- Population Hoechst High Intensity Objects (%) [6]: 0%
- Population Mitotic Cells (%) [6]: 61.38% and 79.23%
- Population Normal (%) [6]: 100%
- Population Pyknosed Nuclei (%) [6]: 36.43% and 27.31%
- Population Tubulin-Different-Phenotype (%) [6]: 43.97% and 47.74%
- Total Cell Count [6]: 398 and 670

SMILES: CCn1c(-c2nc3cc(C(=O)N4CCCC(N)C4)ccc3n2C)cc2ccccc21.Cl (configuration not stated)
- Population Fragmented Nuclei (%) [1]: 17% [middle of 4 runs]
- Population Healthy Nuclei (%) [1]: 67% and 54% and 55.75% and 78.2%
- Population Hoechst High Intensity Objects (%) [1]: 3% and 5% and 0%
- Population Membrane Permeable-Phenotype (%) [1]: 0% and 2% and 1.03% and 4.85%
- Population Mitotic Cells (%) [1]: 77.42% [middle of 4 runs]
- Population Normal (%) [1]: 96% and 94% and 100%
- Population Pyknosed Nuclei (%) [1]: 15% and 23% and 28.16% and 14.69%
- Population Tubulin-Different-Phenotype (%) [1]: 27% and 41% and 21.65% and 21.21%
- Total Cell Count [1]: 128 and 167 and 174 and 211
- Population Healthy Nuclei (%) [2]: 63% and 37% and 62.74% and 73.72%
- Population Hoechst High Intensity Objects (%) [2]: 1% and 3% and 0%
- Population Membrane Permeable-Phenotype (%) [2]: 0% and 10.3% and 7.87%
- Population Mitochondria Different-Phenotype (%) [2]: 18% and 19% and 29.7% and 27.78%
- Population Mitotic Cells (%) [2]: 58% and 61% and 89.16% and 71.43%
- Population Normal (%) [2]: 98% and 96% and 100%
- Population Pyknosed Nuclei (%) [2]: 29% [middle of 4 runs]
- Population Tubulin-Different-Phenotype (%) [2]: 69% and 80% and 72.73% and 81.48%
- Total Cell Count [2]: 221 and 186 and 263 and 293
- Population Fragmented Nuclei (%) [3]: 22% [middle of 4 runs]
- Population Healthy Nuclei (%) [3]: 68% and 54% and 66.49% and 74.56%
- Population Hoechst High Intensity Objects (%) [3]: 0% and 9%
- Population Membrane Permeable-Phenotype (%) [3]: 0% and 3% and 2.33% and 7.06%
- Population Mitotic Cells (%) [3]: 70.59% [middle of 4 runs]
- Population Normal (%) [3]: 99% and 90% and 100%
- Population Pyknosed Nuclei (%) [3]: 17% [middle of 4 runs]
- Population Tubulin-Different-Phenotype (%) [3]: 30% [middle of 4 runs]
- Total Cell Count [3]: 127 and 184 and 194 and 228
- Population Healthy Nuclei (%) [4]: 66% and 46% and 70.93% and 75.81%
- Population Hoechst High Intensity Objects (%) [4]: 3% and 4% and 0%
- Population Membrane Permeable-Phenotype (%) [4]: 0% and 2% and 4.95% and 6.19%
- Population Mitochondria Different-Phenotype (%) [4]: 40.95% [middle of 4 runs]
- Population Mitotic Cells (%) [4]: 45.1% [middle of 4 runs]
- Population Normal (%) [4]: 96% and 95% and 100%
- Population Pyknosed Nuclei (%) [4]: 23% [middle of 4 runs]
- Population Tubulin-Different-Phenotype (%) [4]: 76% and 82% and 83.33% and 85.24%
- Total Cell Count [4]: 231 and 189 and 313 and 277
- Population Healthy Nuclei (%) [5]: 67% and 51% and 79.63% and 83.64%
- Population Hoechst High Intensity Objects (%) [5]: 2% and 5% and 0%
- Population Membrane Permeable-Phenotype (%) [5]: 1% and 2% and 1.16% and 4.47%
- Population Normal (%) [5]: 97% and 94% and 100%
- Population Pyknosed Nuclei (%) [5]: 8% and 15% and 6.02% and 7.01%
- Total Cell Count [5]: 137 and 193 and 216 and 214
- Population Apoptotic (%) [6]: 76.92% [middle of 4 runs]
- Population Healthy Nuclei (%) [6]: 72% and 57% and 86.19% and 89.14%
- Population Hoechst High Intensity Objects (%) [6]: 3% and 0%
- Population Membrane Permeable-Phenotype (%) [6]: 0% and 3.83% and 7.75%
- Population Mitochondria Different-Phenotype (%) [6]: 22% and 16% and 24.74% and 18.08%
- Population Normal (%) [6]: 96% and 100%
- Population Pyknosed Nuclei (%) [6]: 8% and 3.3% and 4.28%
- Population Tubulin-Different-Phenotype (%) [6]: 85% and 61.67% and 81.55%
- Total Cell Count [6]: 232 and 231 and 333 and 304
